Assays:
[1] = target: Sphingosine 1-phosphate receptor 1 (Homo sapiens, UniProt P21453); test: Activity at human S1P1 receptor expressed in CHO cells by [35S]GTPgammaS binding assay; assay type: functional, cell-based
How it was run: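 Agonism measured as ligand-induced [35S]-GTPγS binding to membranes of CHO cells stably expressing the human S1P receptor.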

Rattus norvegicus [2] = test: Decrease in peripheral blood lymphocyte counts in Lewis rat at 1 mg/kg, po after 24 hrs; assay type: functional
How it was run: (§1)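 Rat oral dose-titration at 1–30 mpk po. Peripheral blood lymphocyte counts and plasma compound concentrations determined 24 h postdose.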

[3] = Plasma concentration in Lewis rat at 10 mg/kg, po after 24 hrs; assay type: ADME, organism-based; parameters: dose 10 mg/kg, route oral; how it was run: as §1
[4] = Plasma concentration in femoral artery cannulated Lewis rat at 3 mg/kg, po after 72 hrs; assay type: ADME, organism-based; parameters: dose 3 mg/kg, route oral
How it was run: (§2)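 Femoral artery cannulated Lewis rats (n = 3) got a single 3 mpk oral dose. Compound plasma concentration (nM) was measured serially over time up to 72 h postdose. Peripheral blood lymphocyte counts were taken in parallel at the same time points. The same animals were later given a second 3 mpk oral dose.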

Rattus norvegicus [5] = test: Decrease in peripheral blood lymphocyte counts in femoral artery cannulated Lewis rat at 3 mg/kg, po after 1 hr; assay type: functional
How it was run: (§3)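 Femoral artery cannulated Lewis rats (n = 3) given a single 3 mpk oral dose. PBL counts and plasma compound concentration sampled over time up to 72 h postdose. A repeat 3 mpk po challenge was given to the same animals.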

Rattus norvegicus [6] = test: Decrease in peripheral blood lymphocyte counts in femoral artery cannulated Lewis rat at 3 mg/kg, po after 32 hrs; assay type: functional; how it was run: as §3
[7] = target: Sphingosine 1-phosphate receptor 5 (Homo sapiens, UniProt Q9H228); test: Displacement of [33P]sphingosine 1 phosphate from human S1P5 receptor expressed in CHO cells; assay type: cell-based
How it was run: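 Competition binding with [33P]-labeled S1P on membranes of CHO cells stably expressing each human S1P receptor. Values are the mean of n = 3 determinations.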

[8] = Bioavailability in Beagle dog at 1 mg/kg, po and 0.5 mg/kg, iv; assay type: ADME, organism-based, Canis lupus familiaris; conditions: in vivo
How it was run: (§4)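 Single-dose PK at 1.0 mpk po and 0.5 mpk iv. Plasma compound levels measured.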

[9] = Half life in rhesus monkey at 1 mg/kg, po and 0.5 mg/kg, iv; conditions: in vivo
[10] = Plasma concentration in femoral artery cannulated Lewis rat at 3 mg/kg, po after 0.25 hrs; assay type: ADME, organism-based; parameters: dose 3 mg/kg, route oral; how it was run: as §3
[11] = Half life in rat at 2 mg/kg, po and 1 mg/kg, iv; assay type: ADME, organism-based; conditions: in vivo
How it was run: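 Rat PK at 2.0 mpk po and 1.0 mpk iv. Plasma compound levels measured.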

Rattus norvegicus [12] = test: Decrease in peripheral blood lymphocytes in Lewis rat at 3 mg/kg, po after 24 relative to hrs control; assay type: functional; parameters: scale not given: the % may be the effect or the level left; how it was run: as §1
Rattus norvegicus [13] = test: Decrease in peripheral blood lymphocyte counts in femoral artery cannulated Lewis rat at 3 mg/kg, po after 4 hrs; assay type: functional; how it was run: as §3
Canis familiaris = test: Cmax in Beagle dog at 1 mg/kg, po and 0.5 mg/kg, iv; assay type: ADME, organism-based, Canis lupus familiaris; conditions: in vivo; how it was run: as §4
Rattus norvegicus [14] = test: Decrease in peripheral blood lymphocyte counts in femoral artery cannulated Lewis rat at 3 mg/kg, po after 12 hrs; assay type: functional; how it was run: as §3
Rattus norvegicus [15] = test: Decrease in peripheral blood lymphocyte counts in Lewis rat at 3 mg/kg, po after 24 hrs; assay type: functional; how it was run: as §1
Rattus norvegicus [16] = test: Decrease in peripheral blood lymphocyte counts in Lewis rat at 10 mg/kg, po after 24 hrs; assay type: functional; how it was run: as §1
[17] = Plasma concentration in Lewis rat at 1 mg/kg, po after 24 hrs; assay type: ADME, organism-based; parameters: dose 1 mg/kg, route oral; how it was run: as §1
[18] = Plasma concentration in femoral artery cannulated Lewis rat at 3 mg/kg, po after 2 hrs; assay type: ADME, organism-based; parameters: dose 3 mg/kg, route oral; how it was run: as §2
Rattus norvegicus [19] = test: Decrease in peripheral blood lymphocyte counts in femoral artery cannulated Lewis rat at 3 mg/kg, po after 6 hrs; assay type: functional; how it was run: as §3
[20] = Plasma concentration in femoral artery cannulated Lewis rat at 3 mg/kg, po after 6 hrs; assay type: ADME, organism-based; parameters: dose 3 mg/kg, route oral; how it was run: as §2
[21] = Volume of distribution at steady state in rat at 2 mg/kg, po and 1 mg/kg, iv; assay type: ADME, organism-based; conditions: in vivo, read-out: Vdss
Rattus norvegicus [22] = test: Decrease in peripheral blood lymphocytes in Lewis rat at 30 mg/kg, po after 24 hrs relative to control; assay type: functional; parameters: scale not given: the % may be the effect or the level left; how it was run: as §1
Rattus norvegicus [23] = test: Decrease in peripheral blood lymphocyte counts in femoral artery cannulated Lewis rat at 3 mg/kg, po after 0.5 hrs; assay type: functional; how it was run: as §3
Rattus norvegicus [24] = test: Decrease in peripheral blood lymphocyte counts in femoral artery cannulated Lewis rat at 3 mg/kg, po after 2 hrs; assay type: functional; how it was run: as §3
[25] = Plasma concentration in femoral artery cannulated Lewis rat at 3 mg/kg, po after 0.5 hrs; assay type: ADME, organism-based; parameters: dose 3 mg/kg, route oral; how it was run: as §3
Rattus norvegicus [26] = test: Decrease in peripheral blood lymphocyte counts in femoral artery cannulated Lewis rat at 3 mg/kg, po after 72 hrs; assay type: functional; how it was run: as §3

Sequence of Sphingosine 1-phosphate receptor 1 (P21453 whole entry): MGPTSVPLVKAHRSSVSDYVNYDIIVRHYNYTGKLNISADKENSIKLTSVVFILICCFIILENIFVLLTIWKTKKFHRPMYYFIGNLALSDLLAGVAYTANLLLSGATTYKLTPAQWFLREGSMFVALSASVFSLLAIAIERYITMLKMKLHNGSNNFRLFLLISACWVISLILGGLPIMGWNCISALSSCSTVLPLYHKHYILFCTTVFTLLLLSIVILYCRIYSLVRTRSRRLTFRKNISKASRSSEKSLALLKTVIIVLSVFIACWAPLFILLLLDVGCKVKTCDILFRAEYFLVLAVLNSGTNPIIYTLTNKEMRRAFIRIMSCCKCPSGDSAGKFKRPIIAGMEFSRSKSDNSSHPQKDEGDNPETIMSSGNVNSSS
Sequence of Sphingosine 1-phosphate receptor 5 (Q9H228 whole entry): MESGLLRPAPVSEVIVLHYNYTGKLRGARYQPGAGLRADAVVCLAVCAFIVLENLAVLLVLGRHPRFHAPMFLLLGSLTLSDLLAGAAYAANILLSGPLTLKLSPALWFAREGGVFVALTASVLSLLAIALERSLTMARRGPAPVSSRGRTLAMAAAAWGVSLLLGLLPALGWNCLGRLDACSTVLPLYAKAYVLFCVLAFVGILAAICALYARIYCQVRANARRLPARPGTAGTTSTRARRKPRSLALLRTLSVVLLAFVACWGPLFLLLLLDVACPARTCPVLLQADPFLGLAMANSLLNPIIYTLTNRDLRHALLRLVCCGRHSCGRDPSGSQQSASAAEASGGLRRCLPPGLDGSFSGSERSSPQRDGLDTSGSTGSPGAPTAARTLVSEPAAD

EC50 [1]: 0.5 nM (agonist)
concentration at 24 h [3]: 370 nM
concentration at 72 h [4]: 8 nM
IC50 [7]: 23 nM (antagonist)
bioavailability [8]: 66%
half-life [9]: 750 min
concentration at 0.25 h [10]: 72 nM
half-life [11]: 402 min
Cmax (Canis familiaris): 1.3 µM
concentration at 24 h [17]: 22 nM
concentration at 2 h [18]: 310 nM
concentration at 6 h [20]: 380 nM
Vd [21]: 10 L/kg
concentration at 0.5 h [25]: 200 nM
SMILES: O=C(O)C1CN(Cc2ccc(OCc3cc(-c4ccccc4)c(C(F)(F)F)s3)cc2)C1
Activity (Rattus norvegicus [2]): 2230 µL⁻¹
Activity (Rattus norvegicus [5]): 3330 µL⁻¹
Activity (Rattus norvegicus [6]): 1800 µL⁻¹
Activity (Rattus norvegicus [12]): 78%
Activity (Rattus norvegicus [13]): 1130 µL⁻¹
Activity (Rattus norvegicus [14]): 1530 µL⁻¹
Activity (Rattus norvegicus [15]): 1530 µL⁻¹
Activity (Rattus norvegicus [16]): 1530 µL⁻¹
Activity (Rattus norvegicus [19]): 1330 µL⁻¹
Activity (Rattus norvegicus [22]): 79%
Activity (Rattus norvegicus [23]): 4200 µL⁻¹
Activity (Rattus norvegicus [24]): 1770 µL⁻¹
Activity (Rattus norvegicus [26]): 7000 µL⁻¹
